For series [1], the target named is T1, Cytochrome P450 1A2 (Homo sapiens, UniProt P05177).
T1 sequence (P05177 whole entry): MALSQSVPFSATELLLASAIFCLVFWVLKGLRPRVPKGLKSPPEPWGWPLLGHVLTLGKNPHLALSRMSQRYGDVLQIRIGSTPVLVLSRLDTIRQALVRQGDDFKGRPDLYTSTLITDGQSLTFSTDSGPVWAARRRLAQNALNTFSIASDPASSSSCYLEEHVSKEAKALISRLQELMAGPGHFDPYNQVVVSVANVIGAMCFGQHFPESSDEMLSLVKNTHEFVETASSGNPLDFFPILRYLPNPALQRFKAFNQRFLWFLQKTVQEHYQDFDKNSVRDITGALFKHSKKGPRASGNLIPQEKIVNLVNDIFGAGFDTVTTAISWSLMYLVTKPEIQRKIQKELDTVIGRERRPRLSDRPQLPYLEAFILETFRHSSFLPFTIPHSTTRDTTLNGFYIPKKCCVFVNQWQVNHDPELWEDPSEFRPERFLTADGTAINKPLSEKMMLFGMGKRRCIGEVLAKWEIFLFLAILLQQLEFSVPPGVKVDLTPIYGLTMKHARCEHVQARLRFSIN
Put plainly: ChEBML_1679936. From the text: Induction of CYP1A2 in cryopreserved human hepatocytes measured after 48 hrs

In series [2] the target is T2, Muscarinic acetylcholine receptor M4 (Homo sapiens, UniProt P08173).
T2 sequence (P08173 whole entry): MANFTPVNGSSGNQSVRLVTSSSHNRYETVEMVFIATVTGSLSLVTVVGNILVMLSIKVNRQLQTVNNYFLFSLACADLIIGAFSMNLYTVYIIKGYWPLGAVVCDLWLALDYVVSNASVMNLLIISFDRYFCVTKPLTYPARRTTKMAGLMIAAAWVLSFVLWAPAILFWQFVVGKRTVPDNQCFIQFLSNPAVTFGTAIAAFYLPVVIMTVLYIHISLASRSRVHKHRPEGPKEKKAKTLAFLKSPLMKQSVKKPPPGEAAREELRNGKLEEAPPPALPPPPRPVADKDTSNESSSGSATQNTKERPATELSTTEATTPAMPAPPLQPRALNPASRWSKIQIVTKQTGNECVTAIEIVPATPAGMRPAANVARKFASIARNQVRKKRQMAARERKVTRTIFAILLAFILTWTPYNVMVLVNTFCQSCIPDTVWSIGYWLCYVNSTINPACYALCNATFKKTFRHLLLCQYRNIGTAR
Put plainly: (§1) Positive allosteric modulation of human M4 receptor expressed in CHO cells coexpressing Gqi5 assessed as increase in acetylcholine-induced calcium mobilization. In outline: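 Calcium mobilization in CHO cells expressing hM4 with Gqi5. Compound added in presence of a fixed EC20 concentration of acetylcholine. Values are means of three independent experiments, each run in triplicate.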
(A change in cytosolic calcium serves as a functional read-out for many receptors and channels.)

Series [3] deals with T2, Muscarinic acetylcholine receptor M4. Briefly: ChEBML_1679899.
Source text: as §1

As to `Cc1nnc2sc(C(=O)NCc3ccc(-c4cccnc4F)cc3)c(N)c2c1C`, the EC50 (usually the concentration at which the effect is half-maximal) in series [1] was more than 50000 nM.

Turning to `Cc1nnc2sc(C(=O)NCc3ccc(-c4cnccn4)cc3)c(N)c2c1C`, the EC50 in series [2] amounted to 100 nM.

Take `Cc1nnc2sc(C(=O)NCc3ccc(-c4ccncc4)cc3)c(N)c2c1C`: in series [2], the EC50 turned out to be 26.9 nM.

As to `Cc1cc(-c2ccc(CNC(=O)c3sc4nnc(C)c(C)c4c3N)cc2)cnc1F`, the EC50 in series [3] was 776 nM.

As to `Cc1nnc2sc(C(=O)NCc3ccc(-c4cccnc4)cc3)c(N)c2c1C`, the EC50 in series [3] worked out at 63.1 nM.

Regarding `Cc1nnc2sc(C(=O)NCc3ccc(-c4ccnc(F)c4)cc3)c(N)c2c1C`, in series [2], the EC50 was 49 nM.
